Experimental data as given in ChEMBL document CHEMBL4311975, “Exploration of the antibiotic potentiating activity of indolglyoxylpolyamines” (Eur J Med Chem, 2019).
pIC50: −log10 of the molar value. In brackets after ≈: the same amount, converted by molar mass.

Legend:
[1] = Hemolytic activity against Sprague-Dawley rat RBC assessed as release of hemoglobin at 50 uM incubated for 1 hr relative to control; format: ADME, cell-based, Erythrocyte; conditions: red blood cells (erythrocytes), read-out: Activity
Outline: (§1)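 Fresh Sprague-Dawley rat erythrocytes were washed in saline and resuspended at 2% v/v. Cells were incubated with compound in DMSO/PBS for 1 h at 37 °C, then centrifuged at 200 g, and supernatant absorbance read at 540 nm. Results were normalised to DMSO/PBS (0%) and 0.1% Triton X-100 (100%). Single-point testing used 50 μM; HC50 came from 10-point curves. Means of three experiments.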

Pseudomonas aeruginosa [2] = test: Potentiation of doxycycline-induced antibacterial activity against Pseudomonas aeruginosa ATCC 27853 assessed as concentration required to restore 2 ug/ml doxycycline activity measured after 18 hrs; format: functional
Outline: (§2)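 Inoculum was 5×10^5 CFU in MHB with two-fold serial dilutions of adjuvant plus fixed doxycycline at 2 μg/mL. […] Repeated independently in triplicate.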

Pseudomonas aeruginosa [3] = test: Antibacterial activity against Pseudomonas aeruginosa ATCC 27853 assessed as growth inhibition incubated for 18 hrs by broth dilution method; format: functional; conditions: ATCC 27853, 18 h
Outline: (§3)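 Broth microdilution following CA-SFM recommendations. Inoculum was 10^5 CFU in Mueller-Hinton broth with two-fold serial drug dilutions. Plates were incubated 18 h at 37 °C. MIC was the lowest concentration giving complete inhibition of visible growth. Values are means, n = 3.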

Escherichia coli [4] = test: Antibacterial activity against Escherichia coli ATCC 25922 assessed as growth inhibition incubated for 18 hrs by broth dilution method; format: functional; conditions: ATCC 25922, 18 h; outline: as §3
L6 = test: Cytotoxicity against rat L6 cells measured after 72 hrs by alamar blue assay; format: cell-based; conditions: L6, 72 h
Outline: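 Rat L6 myoblasts, 4×10^4/well in RPMI 1640 with L-glutamine and 10% FBS, received seven 3-fold dilutions (90 to 0.123 μg/mL) for 72 h. Alamar Blue was added for 2 h and fluorescence read at ex 536/em 588 nm. Podophyllotoxin served as reference. Means, n = 2.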

Klebsiella pneumoniae [5] = test: Antibacterial activity against Klebsiella pneumoniae ATCC 700603 assessed as growth inhibition incubated for 18 hrs by resazurin dye based assay; format: functional; conditions: Klebsiella pneumoniae, 700603, 18 h
Outline: (§4)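 Overnight cultures were diluted 40-fold in MHB and grown 1.5–2 h at 37 °C to mid-log phase. Cells were added at 5×10^5 CFU/mL final to two-fold compound dilutions (0.008–32 μg/mL final), in duplicate, for 18 h at 37 °C. Resazurin (0.001% final) was added for 2 h and MIC read by eye. Means, n = 2.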

[6] = Hemolytic activity against Sprague-Dawley rat RBC assessed as release of hemoglobin incubated for 1 hr; format: ADME, cell-based, Erythrocyte; conditions: red blood cells (erythrocytes); outline: as §1
Cryptococcus neoformans = test: Antifungal activity against Cryptococcus neoformans ATCC 208821 assessed as growth inhibition incubated for 36 hrs by resazurin dye based assay; format: functional; conditions: ATCC 208821, 36 h
Outline: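 Cryptococcus was grown 3 days on YPD agar at 30 °C, suspended, and diluted in YNB broth to 2.5×10^3 CFU/mL. Cells were exposed to 0.008–32 μg/mL compound (final), in duplicate, for 36 h at 35 °C without shaking. Resazurin (0.006% final) was added for a further 3 h. MIC was read from absorbance at OD570–600. Means, n = 2.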

[7] = Cytotoxicity against human HEK293 cells measured after 20 hrs by resazurin dye based fluorescence assay; format: cell-based
Outline: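 HEK293 cells, 5,000/well in DMEM with 10% FBS, were exposed to compound for 20 h at 37 °C, 5% CO2. Resazurin (100 μM final) was added for 3 h, then fluorescence read at ex 560/em 590. Signal was normalised to tamoxifen (74 μg/mL, 0%) and untreated growth (100%), and CC50 came from dose-response fitting. Top dose 32 μg/mL. Means, n = 2.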

Candida albicans = test: Antifungal activity against Candida albicans ATCC 90028 assessed as growth inhibition incubated for 36 hrs by resazurin dye based assay; format: functional; conditions: ATCC 90028, 36 h
Outline: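 Yeast was grown 3 days on YPD agar at 30 °C. Colonies were suspended and diluted in YNB broth to 2.5×10^3 CFU/mL, then added to two-fold compound dilutions (0.008–32 μg/mL final), in duplicate. Plates stood 36 h at 35 °C without shaking. Means, n = 2.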

Staphylococcus aureus [8] = test: Antibacterial activity against Staphylococcus aureus ATCC 25923 assessed as growth inhibition incubated for 18 hrs by broth dilution method; format: functional; conditions: ATCC 25923, 18 h; outline: as §3
Acinetobacter baumannii [9] = test: Antibacterial activity against Acinetobacter baumannii ATCC 19606 assessed as growth inhibition incubated for 18 hrs by resazurin dye based assay; format: functional; conditions: ATCC 19606 = CIP 70.34 = JCM 6841, 18 h; outline: as §4
Pseudomonas aeruginosa [10] = test: Potentiation of nalidixic acid-induced antibacterial activity against Pseudomonas aeruginosa ATCC 27853 assessed as concentration required to restore 2 ug/ml nalidixic acid activity measured after 18 hrs; format: functional
Acinetobacter baumannii [11] = test: Potentiation of nalidixic acid-induced antibacterial activity against Acinetobacter baumannii AYE assessed as concentration required to restore 2 ug/ml nalidixic acid activity measured after 18 hrs; format: functional
Escherichia coli [12] = test: Potentiation of doxycycline-induced antibacterial activity against Escherichia coli ATCC 25922 assessed as concentration required to restore 2 ug/ml doxycycline activity measured after 18 hrs; format: functional; outline: as §2
Pseudomonas aeruginosa [13] = test: Disruption of membrane integrity in Pseudomonas aeruginosa PAO1 assessed as increase in extracellular ATP level by luciferin-luciferase reagent based luminescence assay; format: functional, organism-based
Outline: (§5)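 Growing bacteria (P. aeruginosa PAO1 or S. aureus) in MHB at 37 °C were mixed 9:1 with compound, at 4× MIC, and vortexed for 1 s. Luciferin-luciferase reagent was added immediately and luminescence read for 5 s. ATP was quantified by internal standard addition. Squalamine served as positive control.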

Klebsiella pneumoniae [14] = test: Potentiation of nalidixic acid-induced antibacterial activity against Klebsiella pneumoniae ATCC 13443 assessed as concentration required to restore 2 ug/ml nalidixic acid activity measured after 18 hrs; format: functional
Pseudomonas aeruginosa [15] = test: Induction of membrane depolarization in Pseudomonas aeruginosa measured after 15 mins by DiSC3(5) dye based spectrofluorometric method; format: functional, organism-based
Outline: (§6)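 Bacteria were grown 24 h in MHB at 37 °C, washed in 250 mM sucrose with 5 mM MgSO4, and loaded with 3 μM DiSC3(5) for 1 h at 37 °C. Unbound dye was washed away before compound was added at varied concentrations. Fluorescence was recorded after 15 min on a spectrofluorometer, with pure 3 μM dye as the maximum. CTAB (0.01%) served as positive control.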

Staphylococcus aureus [16] = test: Induction of membrane depolarization in Staphylococcus aureus measured after 15 mins by DiSC3(5) dye based spectrofluorometric method; format: functional, organism-based; outline: as §6
Klebsiella pneumoniae [17] = test: Potentiation of doxycycline-induced antibacterial activity against Klebsiella pneumoniae ATCC 13443 assessed as concentration required to restore 2 ug/ml doxycycline activity measured after 18 hrs; format: functional; outline: as §2
[18] = tested on: Staphylococcus intermedius; test: Antibacterial activity against Staphylococcus intermedius 1051997 assessed as growth inhibition incubated for 18 hrs by broth dilution method; format: functional; conditions: Staphylococcus intermedius, 1051997, 18 h; outline: as §3
Escherichia coli [19] = test: Potentiation of nalidixic acid-induced antibacterial activity against Escherichia coli ATCC 25922 assessed as concentration required to restore 2 ug/ml nalidixic acid activity measured after 18 hrs; format: functional
Klebsiella aerogenes = test: Disruption of membrane integrity in Enterobacter aerogenes EA289 assessed as increase in beta-lactamase hydrolysis by using chromogenic nitrocefin as substrate by spectrophotometry analysis; format: functional
Outline: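 E. aerogenes EA289 was grown in MHB at 37 °C to OD600 0.5, washed in 20 mM potassium phosphate (pH 7.2) with 1 mM MgCl2, and readjusted to OD600 0.5. Cells were exposed to compound at 3.9–250 μM final with nitrocefin at 50 μg/mL final, at room temperature. Hydrolysis was followed as the absorbance rise at 490 nm.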

Staphylococcus aureus [20] = test: Disruption of membrane integrity in Staphylococcus aureus assessed as increase in extracellular ATP level by luciferin-luciferase reagent based luminescence assay; format: functional, organism-based; outline: as §5
Pseudomonas aeruginosa [21] = test: Potentiation of chloramphenicol-induced antibacterial activity against Pseudomonas aeruginosa ATCC 27853 assessed as concentration required to restore 2 ug/ml chloramphenicol activity measured after 18 hrs; format: functional
Pseudomonas aeruginosa [22] = test: Potentiation of erythromycin-induced antibacterial activity against Pseudomonas aeruginosa ATCC 27853 assessed as concentration required to restore 2 ug/ml erythromycin activity measured after 18 hrs; format: functional
Acinetobacter baumannii [23] = test: Potentiation of doxycycline-induced antibacterial activity against Acinetobacter baumannii AYE assessed as concentration required to restore 2 ug/ml doxycycline activity measured after 18 hrs; format: functional; outline: as §2
Klebsiella pneumoniae [24] = test: Potentiation of erythromycin-induced antibacterial activity against Klebsiella pneumoniae ATCC 13443 assessed as concentration required to restore 2 ug/ml erythromycin activity measured after 18 hrs; format: functional
Escherichia coli [25] = test: Potentiation of erythromycin-induced antibacterial activity against Escherichia coli ATCC 25922 assessed as concentration required to restore 2 ug/ml erythromycin activity measured after 18 hrs; format: functional
Escherichia coli [26] = test: Potentiation of chloramphenicol-induced antibacterial activity against Escherichia coli ATCC 25922 assessed as concentration required to restore 2 ug/ml chloramphenicol activity measured after 18 hrs; format: functional
Acinetobacter baumannii [27] = test: Potentiation of chloramphenicol-induced antibacterial activity against Acinetobacter baumannii AYE assessed as concentration required to restore 2 ug/ml chloramphenicol activity measured after 18 hrs; format: functional
Klebsiella pneumoniae [28] = test: Potentiation of chloramphenicol-induced antibacterial activity against Klebsiella pneumoniae ATCC 13443 assessed as concentration required to restore 2 ug/ml chloramphenicol activity measured after 18 hrs; format: functional
Acinetobacter baumannii [29] = test: Potentiation of erythromycin-induced antibacterial activity against Acinetobacter baumannii AYE assessed as concentration required to restore 2 ug/ml erythromycin activity measured after 18 hrs; format: functional

Row | Structure (SMILES) | hemolysis at 1 h, 50 µM [1] | Activity (Pseudomonas aeruginosa [2]) | MIC (Pseudomonas aeruginosa [3]) | MIC (Escherichia coli [4]) | pIC50 (L6) | MIC (Klebsiella pneumoniae [5]) | MIC (Cryptococcus neoformans) | CC50 at 20 h [7] | MIC (Candida albicans) | MIC (Staphylococcus aureus [8]) | MIC (Acinetobacter baumannii [9]) | Activity (Pseudomonas aeruginosa [10]) | Activity (Acinetobacter baumannii [11]) | Activity (Escherichia coli [12]) | Activity (Pseudomonas aeruginosa [13]) | Activity (Klebsiella pneumoniae [14]) | Activity (Pseudomonas aeruginosa [15]) | Activity (Staphylococcus aureus [16]) | Activity (Klebsiella pneumoniae [17]) | MIC [18] | also measured
1 | O=C(NCCCNCCCCNCCCNC(=O)C(=O)c1c[nH]c2cc(Br)c(Br)cc12)C(=O)c1c[nH]c2cc(Br)c(Br)cc12.O=C(O)C(F)(F)F.O=C(O)C(F)(F)F | 88.7% | 25 µM | 100 µM | 50 µM | 5.22 | > 29.4 µM | 3.65 µM | 1.62 µM | > 29.4 µM | 25 µM | > 29.4 µM |  |  |  |  |  |  |  |  |  | HC50 at 1 h [6]: 17 µM
2 | O=C(NCCCNCCCCNCCCNC(=O)C(=O)c1c[nH]c2ccc(Br)cc12)C(=O)c1c[nH]c2ccc(Br)cc12.O=C(O)C(F)(F)F.O=C(O)C(F)(F)F | 34.7% | 3.125 to 6.25 µM | 50 µM | 25 µM | 4.70 | 34.4 µM | 2.2 µM | 14.1 µM | > 34.4 µM | 3.12 µM | > 34.4 µM | >200 µM | 100 µM | 1.68 µM | Dose-dependent effect | 12.5 µM | Dose-dependent effect | Dose-dependent effect | 13.4 µM | 3.12 µM | Activity (Escherichia coli [19]): 100 µM; Activity (Klebsiella aerogenes): Dose-dependent effect; Activity (Staphylococcus aureus [20]): Dose-dependent effect; Activity (Pseudomonas aeruginosa [21]): 26.9 µM; Activity (Pseudomonas aeruginosa [22]): >200 µM; Activity (Acinetobacter baumannii [23]): 6.72 µM
3 | O=C(NCCCNCCCCNCCCNC(=O)C(=O)c1c[nH]c2c(F)cccc12)C(=O)c1c[nH]c2c(F)cccc12.O=C(O)C(F)(F)F.O=C(O)C(F)(F)F | 8.4% | 3.125 µM | 200 µM | 200 µM | 4.41 | > 39.6 µM | 4.9 µM | 18.7 µM | > 39.6 µM | 25 µM | > 39.6 µM |  |  |  | Dose-dependent effect |  | Dose-dependent effect | Dose-dependent effect |  | > 200 µM | Activity (Klebsiella aerogenes): Dose-dependent effect; Activity (Staphylococcus aureus [20]): Dose-dependent effect
4 | COc1cccc2c(C(=O)C(=O)NCCCNCCCCNCCCNC(=O)C(=O)c3c[nH]c4c(OC)cccc34)c[nH]c12 | 0% | 3.75 to 7.5 µM | > 200 µM | > 200 µM | 4.21 | > 38.4 µM | > 38.4 µM | 27.1 µM | 38.4 µM (≈ 23.2 µg/mL) | 15 µM (≈ 9.07 µg/mL) | > 38.4 µM | 60 µM | >200 µM | 3.75 µM |  | >200 µM |  |  | >200 µM |  | Activity (Klebsiella pneumoniae [24]): >200 µM; Activity (Escherichia coli [25]): >200 µM; Activity (Escherichia coli [26]): >200 µM; Activity (Escherichia coli [19]): >200 µM; Activity (Acinetobacter baumannii [27]): >200 µM; Activity (Klebsiella pneumoniae [28]): >200 µM; Activity (Pseudomonas aeruginosa [21]): 30 µM; Activity (Pseudomonas aeruginosa [22]): 100 µM; Activity (Acinetobacter baumannii [23]): 15 µM; Activity (Acinetobacter baumannii [29]): >200 µM
